Results reported in ChEMBL document CHEMBL5724801, “EUbOPEN Chemogenomics Library - Multiplex” (2024).
Several values for one entry are separate records, joined by “and”; a condition that tells them apart may be missing. Equal entries are not always repeated.

Tested on: U2OS
Assay: Multiplex assay against U2OS
Assay type: toxicity, cell-based
Settings: human
In short: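 With compound added, live cells were imaged on a CQ1 microscope at 37°C and 5% CO2; staining with Hoechst33342, BioTracker Green Microtubule Cytoskeleton Dye, MitoTracker Red and Annexin V Alexa Fluor 680 had been done at seeding. The CellPathfinder machine-learning gating scheme split cells into Hoechst high-intensity objects or normal cells, normal cells into healthy, pyknosed or fragmented nuclei, and pyknosed cells into mitotic or apoptotic. The tubulin, mitochondrial-mass and membrane-permeability phenotypes are per cents of healthy-nucleus cells.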

[1] = 12 h, 1 µM, compound concentration 1 uM
[2] = 12 h, 10 µM, compound concentration 10 uM
[3] = 24 h, 1 µM, compound concentration 1 uM
[4] = 24 h, 10 µM, compound concentration 10 uM
[5] = 48 h, 1 µM, compound concentration 1 uM
[6] = 48 h, 10 µM, compound concentration 10 uM

CC(C)(C)c1ccc(CSc2cnn(C(C)(C)C)c(=O)c2Cl)cc1 [PYRIDABEN]
Population Apoptotic (%) [1]: 79% and 63%
Population Fragmented Nuclei (%) [1]: 28% and 11%
Population Healthy Nuclei (%) [1]: 61% and 81%
Population Hoechst High Intensity Objects (%) [1]: 3% and 0%
Population Membrane Permeable-Phenotype (%) [1]: 3% and 4%
Population Mitochondria Different-Phenotype (%) [1]: 1%
Population Mitotic Cells (%) [1]: 20% and 36%
Population Normal (%) [1]: 97% and 99%
Population Pyknosed Nuclei (%) [1]: 9% and 7%
Population Tubulin-Different-Phenotype (%) [1]: 2% and 3%
Total Cell Count [1]: 267 and 152
Population Apoptotic (%) [2]: 83% and 87%
Population Fragmented Nuclei (%) [2]: 28% and 15%
Population Healthy Nuclei (%) [2]: 57% and 73%
Population Hoechst High Intensity Objects (%) [2]: 1% and 0%
Population Membrane Permeable-Phenotype (%) [2]: 5%
Population Mitochondria Different-Phenotype (%) [2]: 5% and 2%
Population Mitotic Cells (%) [2]: 16% and 12%
Population Normal (%) [2]: 98% and 100%
Population Pyknosed Nuclei (%) [2]: 14% and 11%
Population Tubulin-Different-Phenotype (%) [2]: 3% and 2%
Total Cell Count [2]: 209 and 141
Population Apoptotic (%) [3]: 83% and 100%
Population Fragmented Nuclei (%) [3]: 28% and 19%
Population Healthy Nuclei (%) [3]: 58% and 75%
Population Hoechst High Intensity Objects (%) [3]: 1% and 2%
Population Membrane Permeable-Phenotype (%) [3]: 4% and 3%
Population Mitochondria Different-Phenotype (%) [3]: 1%
Population Mitotic Cells (%) [3]: 16% and 0%
Population Normal (%) [3]: 98% and 97%
Population Pyknosed Nuclei (%) [3]: 13% and 5%
Population Tubulin-Different-Phenotype (%) [3]: 1%
Total Cell Count [3]: 286 and 186
Population Apoptotic (%) [4]: 80%
Population Fragmented Nuclei (%) [4]: 22% and 19%
Population Healthy Nuclei (%) [4]: 61% and 68%
Population Hoechst High Intensity Objects (%) [4]: 2% and 1%
Population Membrane Permeable-Phenotype (%) [4]: 8% and 6%
Population Mitochondria Different-Phenotype (%) [4]: 3% and 1%
Population Mitotic Cells (%) [4]: 19% and 20%
Population Normal (%) [4]: 97% and 98%
Population Pyknosed Nuclei (%) [4]: 15% and 12%
Population Tubulin-Different-Phenotype (%) [4]: 6% and 2%
Total Cell Count [4]: 234 and 167
Population Apoptotic (%) [5]: 76% and 84%
Population Fragmented Nuclei (%) [5]: 26% and 19%
Population Healthy Nuclei (%) [5]: 63% and 70%
Population Hoechst High Intensity Objects (%) [5]: 3% and 6%
Population Membrane Permeable-Phenotype (%) [5]: 6% and 5%
Population Mitochondria Different-Phenotype (%) [5]: 3%
Population Mitotic Cells (%) [5]: 23% and 15%
Population Normal (%) [5]: 96% and 93%
Population Pyknosed Nuclei (%) [5]: 9%
Population Tubulin-Different-Phenotype (%) [5]: 3% and 2%
Total Cell Count [5]: 361 and 212
Population Apoptotic (%) [6]: 90% and 95%
Population Fragmented Nuclei (%) [6]: 20% and 16%
Population Healthy Nuclei (%) [6]: 64% and 70%
Population Hoechst High Intensity Objects (%) [6]: 4% and 3%
Population Membrane Permeable-Phenotype (%) [6]: 9% and 5%
Population Mitochondria Different-Phenotype (%) [6]: 4% and 6%
Population Mitotic Cells (%) [6]: 10% and 4%
Population Normal (%) [6]: 95% and 96%
Population Pyknosed Nuclei (%) [6]: 14% and 13%
Population Tubulin-Different-Phenotype (%) [6]: 6% and 4%
Total Cell Count [6]: 280 and 191

CCn1cnc2c(-c3ccc(F)c(-c4ccc(S(=O)(=O)CC)cc4OC)c3)cnnc21 [DARIGABAT]
Population Apoptotic (%) [1]: 18.37% and 38.1%
Population Fragmented Nuclei (%) [1]: 2.41% and 2.26%
Population Healthy Nuclei (%) [1]: 84.49% and 81.95%
Population Hoechst High Intensity Objects (%) [1]: 0%
Population Membrane Permeable-Phenotype (%) [1]: 0.95% and 3.67%
Population Mitochondria Different-Phenotype (%) [1]: 0% and 6.42%
Population Mitotic Cells (%) [1]: 81.63% and 61.9%
Population Normal (%) [1]: 100%
Population Pyknosed Nuclei (%) [1]: 13.1% and 15.79%
Population Tubulin-Different-Phenotype (%) [1]: 1.58% and 0.92%
Total Cell Count [1]: 374 and 133
Population Apoptotic (%) [2]: 35.44% and 27.5%
Population Fragmented Nuclei (%) [2]: 2.35% and 3.87%
Population Healthy Nuclei (%) [2]: 74.41% and 70.32%
Population Hoechst High Intensity Objects (%) [2]: 0% and 0.64%
Population Membrane Permeable-Phenotype (%) [2]: 3.95% and 3.67%
Population Mitotic Cells (%) [2]: 64.56% and 72.5%
Population Normal (%) [2]: 100% and 99.36%
Population Pyknosed Nuclei (%) [2]: 25.81%
Total Cell Count [2]: 340 and 156
Population Apoptotic (%) [3]: 28.12% and 48%
Population Fragmented Nuclei (%) [3]: 1.34% and 1.64%
Population Healthy Nuclei (%) [3]: 86.42% and 84.7%
Population Hoechst High Intensity Objects (%) [3]: 0%
Population Membrane Permeable-Phenotype (%) [3]: 0.66% and 4.52%
Population Mitochondria Different-Phenotype (%) [3]: 0% and 1.94%
Population Mitotic Cells (%) [3]: 71.88% and 52%
Population Normal (%) [3]: 100%
Population Pyknosed Nuclei (%) [3]: 12.24% and 13.66%
Population Tubulin-Different-Phenotype (%) [3]: 2.21% and 0%
Total Cell Count [3]: 523 and 183
Population Apoptotic (%) [4]: 49.55% and 36%
Population Fragmented Nuclei (%) [4]: 3.86% and 1.2%
Population Healthy Nuclei (%) [4]: 67.61% and 68.67%
Population Hoechst High Intensity Objects (%) [4]: 0%
Population Membrane Permeable-Phenotype (%) [4]: 3.04% and 5.26%
Population Mitotic Cells (%) [4]: 50.45% and 64%
Population Normal (%) [4]: 100%
Population Pyknosed Nuclei (%) [4]: 28.53% and 30.12%
Population Tubulin-Different-Phenotype (%) [4]: 11.79% and 2.63%
Total Cell Count [4]: 389 and 166
Population Apoptotic (%) [5]: 49.52% and 51.28%
Population Fragmented Nuclei (%) [5]: 5.85% and 2.9%
Population Healthy Nuclei (%) [5]: 81.07% and 82.97%
Population Hoechst High Intensity Objects (%) [5]: 0%
Population Membrane Permeable-Phenotype (%) [5]: 0.61% and 2.62%
Population Mitochondria Different-Phenotype (%) [5]: 0% and 3.49%
Population Mitotic Cells (%) [5]: 50.48% and 48.72%
Population Normal (%) [5]: 100%
Population Pyknosed Nuclei (%) [5]: 13.08% and 14.13%
Population Tubulin-Different-Phenotype (%) [5]: 1.84% and 0.87%
Total Cell Count [5]: 803 and 276
Population Apoptotic (%) [6]: 64.56% and 67.12%
Population Fragmented Nuclei (%) [6]: 3.84% and 5.23%
Population Healthy Nuclei (%) [6]: 52.88% and 47.06%
Population Hoechst High Intensity Objects (%) [6]: 0%
Population Membrane Permeable-Phenotype (%) [6]: 7.25% and 11.11%
Population Mitotic Cells (%) [6]: 35.44% and 32.88%
Population Normal (%) [6]: 100%
Population Pyknosed Nuclei (%) [6]: 43.29% and 47.71%
Population Tubulin-Different-Phenotype (%) [6]: 24.87% and 11.11%
Total Cell Count [6]: 365 and 153
